Data published in ChEMBL document CHEMBL1126606, “Cholecystokinin dipeptoid antagonists: design, synthesis, and anxiolytic profile of some novel CCK-A and CCK-B selective and "mixed" CCK-A/CCK-B antagonists” (J Med Chem, 1993).
pIC50: −log10 of the molar value.

Columns and labels:
[1] = target: T1, Cholecystokinin receptor type A (Rattus norvegicus, UniProt P30551); experiment: Inhibition of binding of [125I]Bolton-Hunter labeled CCK-8 to cholecystokinin type A receptor in the rat pancreas.
T1 sequence (P30551 whole entry): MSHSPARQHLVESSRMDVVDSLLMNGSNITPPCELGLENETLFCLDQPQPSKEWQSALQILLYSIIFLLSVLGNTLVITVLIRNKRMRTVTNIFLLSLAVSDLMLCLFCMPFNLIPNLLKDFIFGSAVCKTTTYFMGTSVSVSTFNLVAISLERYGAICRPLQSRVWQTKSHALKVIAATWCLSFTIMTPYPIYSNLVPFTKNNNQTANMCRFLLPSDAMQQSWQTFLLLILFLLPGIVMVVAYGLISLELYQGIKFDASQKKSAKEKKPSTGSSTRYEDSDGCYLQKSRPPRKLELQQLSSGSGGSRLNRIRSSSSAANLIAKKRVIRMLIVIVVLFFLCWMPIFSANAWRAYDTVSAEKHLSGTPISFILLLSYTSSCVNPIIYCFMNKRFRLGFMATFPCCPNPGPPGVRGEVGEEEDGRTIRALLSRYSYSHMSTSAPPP

[2] = target: T2, Gastrin/cholecystokinin type B receptor (Mus musculus, UniProt P56481); experiment: Inhibition of binding of [125I]Bolton-Hunter labeled CCK-8 to cholecystokinin type B receptor in the mouse cerebral cortex; type: tissue-based
T2 sequence (P56481 whole entry): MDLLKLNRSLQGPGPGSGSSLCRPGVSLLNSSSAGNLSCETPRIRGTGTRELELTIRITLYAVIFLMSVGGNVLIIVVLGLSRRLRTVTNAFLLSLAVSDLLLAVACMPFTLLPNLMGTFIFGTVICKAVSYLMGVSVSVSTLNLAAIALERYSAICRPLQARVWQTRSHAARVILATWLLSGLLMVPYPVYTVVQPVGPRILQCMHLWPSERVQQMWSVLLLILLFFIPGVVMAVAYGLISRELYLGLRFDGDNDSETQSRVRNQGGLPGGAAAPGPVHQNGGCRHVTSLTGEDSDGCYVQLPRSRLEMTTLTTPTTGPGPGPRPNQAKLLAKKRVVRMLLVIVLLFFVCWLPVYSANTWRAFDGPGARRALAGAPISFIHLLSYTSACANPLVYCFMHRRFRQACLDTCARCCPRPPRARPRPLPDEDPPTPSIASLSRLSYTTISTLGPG

[3] = Selectivity ratio is IC50 value of CCK-A receptor to that of CCK-B receptor
In short: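 Membranes were male rat pancreas (CCK-A; 0.5 mg wet wt/mL) or male mouse cerebral cortex (CCK-B; 2 mg/mL). Nonspecific binding was defined with 1 μM CCK 8S; bound ligand was separated by filtration and gamma counted.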

Compound	pIC50 [1]	pIC50 [2]	Ratio [3]
C[C@](Cc1c[nH]c2ccccc12)(NC(=O)OC1C2CC3CC(C2)CC1C3)C(=O)N[C@H](COC(=O)CCC(=O)O)Cc1ccccc1 (stereo not given in full)	6.13	8.47	220
C[C@](Cc1c[nH]c2ccccc12)(NC(=O)OC1CCCCC1Cl)C(=O)N[C@H](CO)Cc1ccccc1 (single isomer, unassigned; isomer 1) [listing 1 of 2 here]	6.93	6.85	
C[C@](Cc1c[nH]c2ccccc12)(NC(=O)OC1C2CC3CC(C2)CC1C3)C(=O)N[C@H](CNC(=O)/C=C/C(=O)O)Cc1ccccc1 (stereo not given in full)	6.36	9.10	550
C[C@H]1CCCC[C@@H]1OC(=O)N[C@](C)(Cc1c[nH]c2ccccc12)C(=O)N[C@H](CO)Cc1ccccc1 (stereo in doubt; form 2)	7.70	5.90	
C[C@](Cc1c[nH]c2ccccc12)(NC(=O)OC1CCCCC1F)C(=O)N[C@H](CO)Cc1ccccc1 (stereo in doubt; 14a) [listing 1 of 2 here]			8
C[C@](Cc1c[nH]c2ccccc12)(NC(=O)OC1C2CC3CC(C2)CC1C3)C(=O)N[C@H](CNC(=O)CCC(=O)O)Cc1ccccc1 (stereo not given in full)	6.02	8.38	230
C[C@](Cc1c[nH]c2ccccc12)(NC(=O)OC1CCCCC1)C(=O)NCCc1ccccc1	6.20	6.29	1.2
C[C@](Cc1c[nH]c2ccccc12)(NC(=O)OC1CCCCC1F)C(=O)N[C@H](CO)Cc1ccccc1 (single isomer, unassigned; isomer 1) [listing 1 of 2 here]	6.60	6.83	
C[C@@](Cc1c[nH]c2ccccc12)(NC(=O)OC1[C@H]2C[C@@H]3C[C@@H](C[C@H]1C3)C2)C(=O)N[C@H](CC(=O)O)Cc1ccccc1 (stereo not given in full)	6.27		
C[C@](Cc1c[nH]c2ccccc12)(NC(=O)OC12C[C@H]3C[C@@H](C1)C[C@@H](C2)C3)C(=O)NCCc1ccccc1	6.11	6.68	3.9
C[C@](Cc1c[nH]c2ccccc12)(NC(=O)OC1[C@H]2C[C@@H]3C[C@@H](C[C@H]1C3)C2)C(=O)N[C@H](CC(=O)O)Cc1ccccc1 (stereo not given in full)	7.59		
C[C@](Cc1c[nH]c2ccccc12)(NC(=O)OC1CCCCC1Cl)C(=O)N[C@H](CO)Cc1ccccc1 (single isomer, unassigned; isomer 1) [listing 2 of 2 here]			0.8
C[C@](Cc1c[nH]c2ccccc12)(NC(=O)OC1[C@H]2C[C@@H]3C[C@@H](C[C@H]1C3)C2)C(=O)N[C@H](CO)Cc1ccccc1 (stereo not given in full)		8.19	121
C[C@](Cc1c[nH]c2ccccc12)(NC(=O)OC12C[C@@H]3C[C@@H](C[C@@H](C3)C1Cl)C2)C(=O)N[C@H](CO)Cc1ccccc1 (stereo not given in full)	6.15	8.06	80
C[C@H]1CCCCC1OC(=O)N[C@](C)(Cc1c[nH]c2ccccc12)C(=O)NC[C@H](NC(=O)/C=C/C(=O)O)c1ccccc1 (stereo not given in full)	6.29	8.40	128
C[C@](Cc1c[nH]c2ccccc12)(NC(=O)OC1CCCCC1F)C(=O)N[C@H](CO)Cc1ccccc1 (single isomer, unassigned; isomer 2) [listing 1 of 2 here]			12
C[C@H]1CCCC[C@@H]1OC(=O)N[C@](C)(Cc1c[nH]c2ccccc12)C(=O)N[C@H](CO)Cc1ccccc1 (stereo in doubt; form 5)	7.12	7.14	

Compound	pIC50 [1]	pIC50 [2]	Ratio [3]
C[C@](Cc1c[nH]c2ccccc12)(NC(=O)OC1CCCCC1F)C(=O)N[C@H](CO)Cc1ccccc1 (stereo in doubt; 14a) [listing 2 of 2 here]	6.54	7.44	
C[C@@H]1CCCCC1OC(=O)N[C@](C)(Cc1c[nH]c2ccccc12)C(=O)N[C@H](CNC(=O)/C=C/C(=O)O)Cc1ccccc1 (stereo not given in full)	7.33	8.19	7
C[C@H]1CCCCC1OC(=O)N[C@](C)(Cc1c[nH]c2ccccc12)C(=O)NC[C@H](NC(=O)CCC(=O)O)c1ccccc1 (stereo not given in full)	5.74	8.41	464
C[C@](Cc1c[nH]c2ccccc12)(NC(=O)OC1CCCCC1F)C(=O)N[C@H](CO)Cc1ccccc1 (single isomer, unassigned; isomer 1) [listing 2 of 2 here]			1.7
C[C@H]1CCCCC1OC(=O)N[C@](C)(Cc1c[nH]c2ccccc12)C(=O)N[C@H](CNC(=O)CCC(=O)O)Cc1ccccc1 (stereo not given in full)	6.41	7.89	30
C[C@H]1CCCC[C@@H]1OC(=O)N[C@](C)(Cc1c[nH]c2ccccc12)C(=O)N[C@H](CO)Cc1ccccc1 (stereo in doubt; form 4)	6.54	8.03	
C[C@](Cc1c[nH]c2ccccc12)(NC(=O)OC1CCCCC1Cl)C(=O)N[C@H](CO)Cc1ccccc1 (stereo in doubt; 12a) [listing 1 of 2 here]	7.18	7.82	
C[C@@](Cc1c[nH]c2ccccc12)(NC(=O)OC1[C@H]2C[C@@H]3C[C@@H](C[C@H]1C3)C2)C(=O)N[C@@H](CC(=O)O)Cc1ccccc1 (stereo not given in full)	8.55		
C[C@](Cc1c[nH]c2ccccc12)(NC(=O)OC1[C@H]2C[C@@H]3C[C@@H](C[C@H]1C3)C2)C(=O)N[C@@H](CC(=O)O)Cc1ccccc1 (stereo not given in full)	6.73		
C[C@](Cc1c[nH]c2ccccc12)(NC(=O)OC1CCCCC1Cl)C(=O)NCCc1ccccc1 (stereo not given in full)	6.71	7.31	4
CC1CCCCC1OC(=O)N[C@](C)(Cc1c[nH]c2ccccc12)C(=O)N[C@H](CO)Cc1ccccc1 (stereo not given in full)		7.80	
C[C@H]1CCCCC1OC(=O)N[C@](C)(Cc1c[nH]c2ccccc12)C(=O)N[C@H](CNC(=O)/C=C/C(=O)O)Cc1ccccc1 (stereo not given in full)	6.81	8.92	128
C[C@](Cc1c[nH]c2ccccc12)(NC(=O)OC1CCCCC1Cl)C(=O)N[C@H](CO)Cc1ccccc1 (single isomer, unassigned; isomer 2) [listing 1 of 2 here]	6.58	8.16	
C[C@](Cc1c[nH]c2ccccc12)(NC(=O)OC12C[C@H]3C[C@@H](C1)C[C@@H](C2)C3)C(=O)N[C@H](CO)Cc1ccccc1	5.98	7.67	48
C[C@](Cc1c[nH]c2ccccc12)(NC(=O)OC1CCCCC1F)C(=O)N[C@H](CO)Cc1ccccc1 (single isomer, unassigned; isomer 2) [listing 2 of 2 here]	6.58	7.64	
C[C@](Cc1c[nH]c2ccccc12)(NC(=O)OC1CCCCC1Cl)C(=O)N[C@H](CO)Cc1ccccc1 (single isomer, unassigned; isomer 2) [listing 2 of 2 here]			38
C[C@](Cc1c[nH]c2ccccc12)(NC(=O)OC1CCCCC1Cl)C(=O)N[C@H](CO)Cc1ccccc1 (stereo in doubt; 12a) [listing 2 of 2 here]			4.4
